Source: ChEMBL document CHEMBL1255290, “Characterization of a novel human immunodeficiency virus type 1 protease inhibitor, A-790742” (Antimicrob Agents Chemother, 2008)

Experiments:
[1] = system: Human immunodeficiency virus 1; assay: Antiviral activity against HIV1 clone2 infected in HEK293 cells harboring A-790742-selected protease V82L mutation assessed as reduction in viral replication by luciferase reporter gene assay relative to wild type HIV1 pNL4-3; type: functional
Outline: (§1)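 Single-cycle assay: HEK-293 cells were cotransfected with luciferase-reporter HIV-1 protease clones plus a VSV-G expression vector. After 4 h, cells were replated at 2 × 10⁴/well over serial inhibitor dilutions in triplicate. Pseudovirus collected at 48 h infected fresh HEK-293 (10⁴/well). Luciferase read 48 h later gave % inhibition versus untreated and EC50. Fold change against WT pNL4-3-Luc (clones 1-4) or RF-Luc (clone 5) is the mean of three experiments.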

[2] = system: Human immunodeficiency virus 1; assay: Antiviral activity against HIV1 P25 infected in human MT4 cells harboring protease L10F, G16E, V32I, M46I, I47A, H69Y, I84V, and T91S mutation derived from viral passages with Lopinavir assessed as reduction in viral cytopathogenicity treated 1 hr post infection measured 5 days post infection by MTT assay; type: functional, organism-based; conditions: Human immunodeficiency virus 1, P25, MT4
Outline: (§2)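 For the assay, 10⁶ MT-4 cells were infected at MOI 0.003, washed after 1 h, and plated at 10⁴ cells/well with eight serial compound dilutions in triplicate (0.5% DMSO final). MTT cytopathic read-out at day 5; EC50 from dose-response fitting.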

[3] = system: Human immunodeficiency virus 1; assay: Antiviral activity against HIV1 clone4 infected in HEK293 cells harboring A-790742-selected protease L33F, A71V, G73S, V77I, V82L, and I84V mutation assessed as reduction in viral replication by luciferase reporter gene assay relative to wild type HIV1 pNL4-3; type: functional; outline: as §1
[4] = system: Human immunodeficiency virus 1; assay: Antiviral activity against HIV1 clone3 infected in HEK293 cells harboring A-790742-selected protease L33F, K45I, V82L, and I84V mutation assessed as reduction in viral replication by luciferase reporter gene assay relative to wild type HIV1 pNL4-3; type: functional; outline: as §1
[5] = system: Human immunodeficiency virus 1; assay: Antiviral activity against HIV1 clone1 infected in HEK293 cells harboring A-790742-selected protease I84V mutation assessed as reduction in viral replication by luciferase reporter gene assay relative to wild type HIV1 pNL4-3; type: functional; outline: as §1
[6] = system: Human immunodeficiency virus 1; assay: Antiviral activity against HIV1 clone5 infected in HEK293 cells harboring A-790742-selected protease L63P, A71V, and V82G mutation assessed as reduction in viral replication by luciferase reporter gene assay relative to wild type HIV1 RF; type: functional; outline: as §1
[7] = system: Human immunodeficiency virus 1; assay: Antiviral activity against wild-type HIV1 pNL4-3 infected in human MT4 cells assessed as reduction in viral cytopathogenicity treated 1 hr post infection measured 5 days post infection in presence of 50% human serum by MTT assay; type: functional, organism-based; conditions: Human immunodeficiency virus 1, pNL4-3, MT4
[8] = system: Human immunodeficiency virus 1; assay: (§3) Antiviral activity against HIV1 P15 infected in human MT4 cells derived from viral passages with A-790742 harboring protease L33L/F, K45I, V82L, and I84V mutation assessed as reduction in viral cytopathogenicity treated 1 hr post infection measured 5 days post infection by MTT assay relative to wild type HIV1 pNL4-3; type: functional; outline: as §2
[9] = system: Human immunodeficiency virus 1; assay: as §3, with “P13” for “P15”, “M46I, L63P, A71V,” for “L33L/F, K45I, V82L,”, “V82G” for “I84V”, “RF” for “pNL4-3”; type: functional; outline: as §2
[10] = system: Human immunodeficiency virus 1; assay: as §3, with “P9” for “P15”, “V82V/L” for “L33L/F, K45I, V82L,”; type: functional; outline: as §2
[11] = system: Human immunodeficiency virus 1; assay: as §3, with “P21” for “P15”, “L23I, L33F,” for “L33L/F,”, “K45I, A71A/V, V77I,” for “K45I,”; type: functional; outline: as §2
[12] = system: Human immunodeficiency virus 1; assay: Antiviral activity against HIV1 isolate 10 infected in human MT4 cells obtained from protease inhibitor-resistant patient harboring protease L10I, I13V, K20R, L33F, E35D, M36I, N37D, I54L, Q58E, I62V, L63P, A71V, V82A, I84V, L90M mutation derived from viral passages with Lopinavir assessed as reduction in viral cytopathogenicity treated 1 hr post infection measured 5 days post infection by MTT …; type: functional
[13] = system: Human immunodeficiency virus 1; assay: Antiviral activity against wild-type HIV1 pNL4-3 infected in human MT4 cells assessed as reduction in viral cytopathogenicity treated 1 hr post infection measured 5 days post infection in absence of human serum by MTT assay; type: functional, organism-based; conditions: Human immunodeficiency virus 1, pNL4-3, MT4; outline: as §2
[14] = system: Human immunodeficiency virus 1; assay: Antiviral activity against HIV1 B26 infected in human MT4 cells harboring protease L33F, K45I, M46I, I50V, I54V, A71V, and V82F mutation derived from viral passages with Lopinavir assessed as reduction in viral cytopathogenicity treated 1 hr post infection measured 5 days post infection by MTT assay; type: functional, organism-based; conditions: Human immunodeficiency virus 1, B26, MT4; outline: as §2
[15] = system: Human immunodeficiency virus 1; assay: Antiviral activity against HIV1 isolate 11 infected in human MT4 cells obtained from protease inhibitor-resistant patient harboring protease L10I, I15V, K20R, E21Q, E35D, M36I, N37D, R41K, M46L, I54V, I62V, L63P, A71V, T74D, P79A, V82T, I84V, I85V, L90M, I93L mutation derived from viral passages with Lopinavir assessed as reduction in viral cytopathogenicity treated 1 hr post infection measured …; type: functional
[16] = system: Human immunodeficiency virus 1; assay: Antiviral activity against HIV1 isolate 12 infected in human MT4 cells obtained from protease inhibitor-resistant patient harboring protease L10I, I13V, K20I, E35D, M36I, M46I, I50V, I54V, R57K, I62V, L63P, A71V, V82A, L89V, L90M, Q92K mutation derived from viral passages with Lopinavir assessed as reduction in viral cytopathogenicity treated 1 hr post infection measured 5 days post infection by …; type: functional
[17] = system: Human immunodeficiency virus 1; assay: Antiviral activity against HIV1 isolate 5 infected in human MT4 cells obtained from protease inhibitor-resistant patient harboring protease L10F, I15V, M46I, L63P, A71V, I72L, V82T, I84V, I85V, L90M mutation derived from viral passages with Lopinavir assessed as reduction in viral cytopathogenicity treated 1 hr post infection measured 5 days post infection by MTT assay relative to wild type HIV1 …; type: functional
[18] = system: Human immunodeficiency virus 1; assay: Antiviral activity against HIV1 isolate 6 infected in human MT4 cells obtained from protease inhibitor-resistant patient harboring protease L10I, L24I, M46I, I54V, K55R, Q58E, L63P, I64V, A71V, V82A, T91A mutation derived from viral passages with Lopinavir assessed as reduction in viral cytopathogenicity treated 1 hr post infection measured 5 days post infection by MTT assay relative to wild type …; type: functional
[19] = system: Human immunodeficiency virus 1; assay: Antiviral activity against HIV1 isolate 3 infected in human MT4 cells obtained from protease inhibitor-resistant patient harboring protease L10I, E35D, N37D, […], I54V, L63P, A71V, T74P, I84V, L90M, I93L mutation derived from viral passages with Lopinavir assessed as reduction in viral cytopathogenicity treated 1 hr post infection measured 5 days post infection by MTT assay relative to wild type …; type: functional
[20] = system: Human immunodeficiency virus 1; assay: Antiviral activity against HIV1 isolate 7 infected in human MT4 cells obtained from protease inhibitor-resistant patient harboring protease L10I, M46M/L, G48V, I54V, L63P, A71V, I72M, V77I, V82A, L90M, I93L mutation derived from viral passages with Lopinavir assessed as reduction in viral cytopathogenicity treated 1 hr post infection measured 5 days post infection by MTT assay relative to wild …; type: functional
[21] = system: Human immunodeficiency virus 1; assay: Antiviral activity against HIV1 isolate 2 infected in human MT4 cells obtained from protease inhibitor-resistant patient harboring protease L10I, I15V, G16E, K20R, E35D, M36I, R41K, I54A, R57K, Q61D, A71V, I72R, V82A, L89I, L90M, Q92K mutation derived from viral passages with Lopinavir assessed as reduction in viral cytopathogenicity treated 1 hr post infection measured 5 days post infection by …; type: functional
[22] = system: Human immunodeficiency virus 1; assay: Antiviral activity against HIV1 isolate 13 infected in human MT4 cells obtained from protease inhibitor-resistant patient harboring protease L10I, K14R, L33F, E34Q, R41K, K45R, M46I, I50V, K55R, L63P, A71V, G73T, V77I, V82A, L90M, I93L mutation derived from viral passages with Lopinavir assessed as reduction in viral cytopathogenicity treated 1 hr post infection measured 5 days post infection by …; type: functional
[23] = system: Human immunodeficiency virus 1; assay: Antiviral activity against wild-type HIV1 RF infected in human MT4 cells assessed as reduction in viral cytopathogenicity treated 1 hr post infection measured 5 days post infection in absence of human serum by MTT assay; type: functional, organism-based; conditions: Human immunodeficiency virus 1, RF; outline: as §2
[24] = system: Human immunodeficiency virus 1; assay: Antiviral activity against HIV1 A17 infected in human MT4 cells harboring protease L10F, V32I, M46I, I47V, Q58E, and I84V mutation derived from viral passages with Lopinavir assessed as reduction in viral cytopathogenicity treated 1 hr post infection measured 5 days post infection by MTT assay; type: functional, organism-based; conditions: Human immunodeficiency virus 1, A17, MT4; outline: as §2
[25] = system: Human immunodeficiency virus 1; assay: Antiviral activity against HIV1 isolate 4 infected in human MT4 cells obtained from protease inhibitor-resistant patient harboring protease N37T, M46I, Q58E, I64V, T74K, V77I, V82F, L90M mutation derived from viral passages with Lopinavir assessed as reduction in viral cytopathogenicity treated 1 hr post infection measured 5 days post infection by MTT assay relative to wild type HIV1 pNL4-3; type: functional
[26] = system: Human immunodeficiency virus 1; assay: Antiviral activity against HIV1 isolate 8 infected in human MT4 cells obtained from protease inhibitor-resistant patient harboring protease L10I, I13V, L33F, E34Q, R41K, M46I, I54V, K55R, R57K, Q58E, I62V, L63P, A71V, I72I/T, G73S, V82A, I84V, L90M mutation derived from viral passages with Lopinavir assessed as reduction in viral cytopathogenicity treated 1 hr post infection measured 5 days post …; type: functional
[27] = system: Human immunodeficiency virus 1; assay: Antiviral activity against HIV1 isolate 9 infected in human MT4 cells obtained from protease inhibitor-resistant patient harboring protease L10I, I15I/V, K20R, L33F, E35D, M36I, N37D, R41K, K43I, M46I, I54V, I62V, L63P, A71T, I72T, V82A, I84V, L90M, I93L mutation derived from viral passages with Lopinavir assessed as reduction in viral cytopathogenicity treated 1 hr post infection measured 5 days …; type: functional

SMILES	Ratio EC50 [1]	EC50 [2]	Ratio EC50 [3]	Ratio EC50 [4]	Ratio EC50 [5]	Ratio EC50 [6]	EC50 [7]	Ratio EC50 [8]	Ratio EC50 [9]	Ratio EC50 [10]	Ratio EC50 [11]	further results
CC(C)CN(C[C@@H](O)[C@H](Cc1ccccc1)NC(=O)O[C@H]1CO[C@H]2OCC[C@H]21)S(=O)(=O)c1ccc(N)cc1	1	857 nM	7	12	1	59	40 nM	–	–	–	–	–
CC(C)(C)NC(=O)[C@@H]1CN(Cc2cccnc2)CCN1C[C@@H](O)C[C@@H](Cc1ccccc1)C(=O)N[C@H]1c2ccccc2C[C@H]1O.O	1	–	2	5	1	76	–	5	31	3	14	–
CC(C)CN(C[C@@H](O)[C@H](Cc1ccccc1)NC(=O)O[C@H]1CCOC1)S(=O)(=O)c1ccc(N)cc1	1	–	2	12	1	41	–	11	41	9	34	–
COC(=O)N[C@H](C(=O)N[C@@H](Cc1ccccc1)[C@@H](O)CN(Cc1ccc(-c2ccccn2)cc1)NC(=O)[C@@H](NC(=O)OC)C(C)(C)C)C(C)(C)C [ATAZANAVIR]	1	355 nM	16	34	1	39	11 nM	14	31	6	145	Ratio EC50 [12]: 56; EC50 [13]: 4 nM; EC50 [14]: 51 nM; Ratio EC50 [15]: 43; Ratio EC50 [16]: 3; Ratio EC50 [17]: 18; Ratio EC50 [18]: 15; Ratio EC50 [19]: 89; Ratio EC50 [20]: 25; Ratio EC50 [21]: 172; Ratio EC50 [22]: 5; EC50 [23]: 7 nM; EC50 [24]: 296 nM; Ratio EC50 [25]: 5; Ratio EC50 [26]: 32; Ratio EC50 [27]: 22
